Source: PMC12765261 (Journal of Pharmaceutical Analysis, 2025)
Structures can show the parent of a compound that is named as a salt.

Columns and labels:
Stability experiments = type: physicochemical; conditions: 75% RH for 5 and 10 days
Hygroscopicity test = type: physicochemical; conditions: 25 °C/80% RH for 24 h
Method in brief: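 Co-amorphous samples were held at 25 °C/80% RH for 24 h, and percentage weight gain was calculated, n = 3. Pharmacopeial criteria were applied: a gain above 2% but below 15% counts as hygroscopic.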

[1] = tested on: GLUT4 expression in H9c2 cells; assay: GLUT4 immunofluorescence; type: cell-based; conditions: 2 h pre-treatment before HGHI incubation
Method in brief: (§1)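 Before the high-glucose/high-insulin step (30 mM glucose, 5 μM insulin, 30 h), cells were pre-treated for 2 h with the PI3K inhibitor LY294002 or the AMPK inhibitor dorsomorphin. They then received test compounds at varying concentrations for 24 h. GLUT4 was immunostained with a rabbit polyclonal primary and a fluorescein-conjugated secondary, with DAPI for nuclei. Cells were imaged by confocal microscopy and GLUT4 signal was quantified.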

[2] = tested on: GLUT4 expression in HepG2 cells; assay: GLUT4 immunofluorescence; type: cell-based; conditions: 2 h pre-treatment before HGHI incubation
Method in brief: as §1

H9c2 cells = assay: Cytotoxicity, MTT assay under HGHI conditions; type: cell-based; conditions: 24 h
Method in brief: (§2)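 Cell lines were kept in DMEM (25 mM glucose, 10% FBS, 1% penicillin/streptomycin) at 37 °C and 5% CO2. Insulin resistance was induced with 30 mM glucose plus 5 μM insulin for 30 h. Cells were then exposed for 24 h under these conditions to a range of concentrations of the single components, a physical mixture or the co-amorphous system. Viability was read by MTT, n = 3, mean ± SD.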

HepG2 cells = assay: Cytotoxicity, MTT assay under HGHI conditions; type: cell-based; conditions: 24 h
Method in brief: as §2

| Phase stability under high humidity (XRD) (Stability experiments) | Percentage of weight gain (hygroscopicity) (Hygroscopicity test) | Structure (SMILES) | Effect of inhibitor on GLUT4 fluorescence induced by COA-I [1] | Effect of inhibitor on GLUT4 fluorescence induced by COA-I [2] | Concentrations showing cytotoxicity (H9c2 cells) | Concentrations showing cytotoxicity (HepG2 cells) |
| --- | --- | --- | --- | --- | --- | --- |
| remained amorphous | 5.36% | CCOc1ccc(Cc2cc([C@@H]3O[C@H](CO)[C@@H](O)[C@H](O)[C@H]3O)ccc2Cl)cc1 [DAP, Dapagliflozin] | – | – | – | – |
| – | – | O=c1cc(N2CCOCC2)oc2c(-c3ccccc3)cccc12 [LY294002] | attenuated | attenuated | – | – |
| – | 0.86% | CCc1ccc(CCOc2ccc(CC3SC(=O)NC3=O)cc2)nc1 (stereo not drawn) [PIO, Pioglitazone] | – | – | higher than 10 μM | higher than 10 μM |
| – | – | c1cc(-c2cnn3cc(-c4ccc(OCCN5CCCCC5)cc4)cnc23)ccn1 [compound C, dorsomorphin (compound C) dihydrochloride] | attenuated | attenuated | – | – |
